Experimental findings from ChEMBL document CHEMBL1122688, “Antimycotic azoles. 7. Synthesis and antifungal properties of a series of novel triazol-3-ones” (1984) are described below.

SMILES strings stand for the structures.

The subject of one assay is Saprolegnia. As to the kind of experiment: In vitro antifungal activity against Saprolegnia sp. The class given is functional. The gist of the method: (§1)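 Fungal growth-inhibition screen (Godefroi method) against dermatophytes, yeasts, moulds and other fungi. The value is the lowest concentration (µg/mL) giving total inhibition of growth, tested up to 100 µg/mL.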
For the next assay, the system named is Aspergillus fumigatus. Briefly: In vitro antifungal activity against Aspergillus fumigatus. The class given is functional. The gist of the method:
as §1

Another assay deals with Candida tropicalis. As to the kind of experiment: In vitro antifungal activity against Candida tropicalis. In kind it is functional. The method in brief: as §1
A further assay concerns Sporothrix schenckii. Briefly: In vitro antifungal activity against Sporothrix schenck ii. The class given is functional. The method in brief:
as §1

In a further assay the test system is Phialophora verrucosa. Briefly: In vitro antifungal activity against Phialophora verrucosa. The class given is functional. The method in brief: as §1
In the next assay the test system is Trichophyton benhamiae. As to the kind of experiment: In vitro antifungal activity against Trichophyton mentagrophytes. The class given is functional, Arthroderma benhamiae. The gist of the method: as §1
Assay [1] can be described thus: In vitro antifungal activity against Mucor sp. The class given is functional. The gist of the method: as §1
In another assay the test system is Candida albicans. As to the kind of experiment: In vitro antifungal activity against Candida albicans. The class given is functional. The gist of the method:
as §1

A short description of assay [2]: In vivo activity against vaginal candidoses in rats, measured as the ratio of animals cured/animals infected (C/I) at dose 2.5 mg/kg; C/I = 0/2. The class given is functional.
The next assay relates to Cryptococcus neoformans. Briefly: In vitro antifungal activity against Cryptococcus neoformans. The class given is functional. The gist of the method:
as §1

The test system of a further assay is Trichophyton rubrum. Briefly: In vitro antifungal activity against Trichophyton rubrum. In kind it is functional. The gist of the method:
as §1

For another assay, the system named is Microsporum canis. Briefly: In vitro antifungal activity against Microsporum canis. In kind it is functional. The method in brief: as §1
A short description of assay [3]: In vivo activity against microsporosis guinea pig, measured as the ratio of animals cured/animals infected (C/I) at dose 2.5 mg/kg; C/I = 0/2. The class given is functional.

As to `Oc1nncn1-c1ccc(N2CCN(c3ccc(OC[C@@H]4COC(Cn5ccnc5)(c5ccc(Cl)cc5Cl)O4)cc3)CC2)cc1` (stereo partly specified), the Inhibition is above 100 µg/mL in the assay with Saprolegnia; above 100 µg/mL in the assay with Aspergillus fumigatus; 100 µg/mL with Candida tropicalis; above 100 µg/mL in the assay with Sporothrix schenckii; above 100 µg/mL in the assay with Phialophora verrucosa; 100 µg/mL with Trichophyton benhamiae. For the same compound, the Inhibition (in assay [1]; in the assay with Candida albicans; with Cryptococcus neoformans; with Trichophyton rubrum; in the assay on Microsporum canis) was above 100 µg/mL each time. Besides, the C/I ratio in [2] was determined as 0.
With `CCn1ncn(-c2ccc(N3CCN(c4ccc(OC[C@@H]5COC(Cn6ccnc6)(c6ccc(Cl)cc6Cl)O5)cc4)CC3)cc2)c1=O` (stereo partly specified), the Inhibition is above 100 µg/mL in the assay with Saprolegnia; above 100 µg/mL with Aspergillus fumigatus; 100 µg/mL in the assay with Candida tropicalis; above 100 µg/mL with Sporothrix schenckii; above 100 µg/mL in the assay with Phialophora verrucosa; 100 µg/mL with Trichophyton benhamiae. The Inhibition in assay [1] is above 100 µg/mL; in the assay on Candida albicans it was 100 µg/mL; in the assay with Cryptococcus neoformans, above 100 µg/mL; in the assay with Trichophyton rubrum, 10 µg/mL; in the assay on Microsporum canis it was above 100 µg/mL. In addition, the C/I ratio in [2] turned out to be 0.
As to `CCc1nnc(O)n1-c1ccc(N2CCN(c3ccc(OC[C@@H]4COC(Cn5ccnc5)(c5ccc(Cl)cc5Cl)O4)cc3)CC2)cc1` (stereo partly specified), in assay [3], the C/I ratio was 0. Moreover, the Inhibition was above 100 µg/mL with Saprolegnia; above 100 µg/mL with Aspergillus fumigatus; 100 µg/mL in the assay on Candida tropicalis; above 100 µg/mL with Sporothrix schenckii; above 100 µg/mL with Phialophora verrucosa; above 100 µg/mL in the assay with Trichophyton benhamiae. For the same compound, the Inhibition in [1] was above 100 µg/mL; with Candida albicans, 100 µg/mL; in the assay with Cryptococcus neoformans it was above 100 µg/mL; with Trichophyton rubrum, above 100 µg/mL; with Microsporum canis it was above 100 µg/mL.
For `CCn1nc(C)n(-c2ccc(N3CCN(c4ccc(OC[C@@H]5COC(Cn6ccnc6)(c6ccc(Cl)cc6Cl)O5)cc4)CC3)cc2)c1=O` (stereo partly specified), the C/I ratio in assay [3] and in assay [2] was 0 each time. In addition, the Inhibition with Saprolegnia is above 100 µg/mL; in the assay with Aspergillus fumigatus, above 100 µg/mL; in the assay with Candida tropicalis, 100 µg/mL; with Sporothrix schenckii, above 100 µg/mL; in the assay on Phialophora verrucosa, above 100 µg/mL; in the assay on Trichophyton benhamiae, 100 µg/mL. Besides, the Inhibition (in [1]; in the assay with Candida albicans; with Cryptococcus neoformans; in the assay with Trichophyton rubrum; in the assay with Microsporum canis) was above 100 µg/mL each time.
Consider `CCCn1nc(C)n(-c2ccc(N3CCN(c4ccc(OC[C@@H]5COC(Cn6ccnc6)(c6ccc(Cl)cc6Cl)O5)cc4)CC3)cc2)c1=O` (stereo partly specified), for which the Inhibition with Saprolegnia was above 100 µg/mL; in the assay with Aspergillus fumigatus it was above 100 µg/mL; in the assay with Candida tropicalis, 100 µg/mL; in the assay with Sporothrix schenckii it was above 100 µg/mL; in the assay with Phialophora verrucosa, above 100 µg/mL; in the assay on Trichophyton benhamiae, above 100 µg/mL. For the same compound, the Inhibition in assay [1] was above 100 µg/mL; in the assay with Candida albicans, 100 µg/mL; in the assay with Cryptococcus neoformans, above 100 µg/mL; in the assay on Trichophyton rubrum, above 100 µg/mL; in the assay on Microsporum canis, above 100 µg/mL. Moreover, the C/I ratio in assay [2] was found to be 0.
